Data as given in paper PMC10501872 (Acta Pharmaceutica Sinica. B, 2023).
Each block holds one compound with its values, some of them ahead of it.

Legend:
Water solubility = type: physicochemical
TLR4 [1] = target: T1, TLR4 (Homo sapiens, UniProt O00206); assay: Surface plasmon resonance, hTLR4; type: binding; details: SPR
Outline: (§1)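 For SPR chip coating, human TLR2 was expressed in insect H5 cells and diluted in PBS to 1 mg/mL. Commercial human TLR4 protein was diluted in PBS to 0.1 mg/mL.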
Target sequence in this assay (O00206 24-631 limits assumed): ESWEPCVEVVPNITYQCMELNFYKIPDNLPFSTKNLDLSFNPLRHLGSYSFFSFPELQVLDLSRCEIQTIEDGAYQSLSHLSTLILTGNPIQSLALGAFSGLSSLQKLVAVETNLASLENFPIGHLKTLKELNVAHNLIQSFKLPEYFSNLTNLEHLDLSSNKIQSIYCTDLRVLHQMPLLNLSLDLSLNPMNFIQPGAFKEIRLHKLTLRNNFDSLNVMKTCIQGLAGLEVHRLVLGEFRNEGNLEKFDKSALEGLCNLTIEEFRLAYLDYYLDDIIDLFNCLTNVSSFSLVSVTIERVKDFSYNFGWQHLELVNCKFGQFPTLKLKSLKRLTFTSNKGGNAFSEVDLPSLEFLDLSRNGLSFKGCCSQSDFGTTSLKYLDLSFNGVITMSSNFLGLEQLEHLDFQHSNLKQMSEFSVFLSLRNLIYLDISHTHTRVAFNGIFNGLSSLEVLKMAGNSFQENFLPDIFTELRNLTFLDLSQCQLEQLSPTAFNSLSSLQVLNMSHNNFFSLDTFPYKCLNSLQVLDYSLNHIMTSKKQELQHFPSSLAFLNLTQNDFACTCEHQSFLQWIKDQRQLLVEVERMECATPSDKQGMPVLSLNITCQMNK

C57Bl/6 mice [2] = assay: Carrageenan-induced paw edema model; type: in vivo, mouse; details: at 4 h; for paw swelling (measured by volume): ip prior to carrageenan
Outline: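 Male C57Bl/6 mice (6–8 weeks) were randomised into four groups of six. Saline, indomethacin (10 mg/kg ip) or test compound (5 mg/kg ip) was given 1 h before 50 μL 1% carrageenan was injected into the right hind plantar paw. Paw volume was read by plethysmometer at baseline and at 1, 4, 8 and 24 h. At 4 h, paws were weighed and homogenised in 0.5% HTAB phosphate buffer (pH 6.0); supernatant triplicates were assayed with 3,3′-dimethoxybenzidine/1% H2O2 for MPO.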

TLR2 [3] = target: T2, TLR2 (Homo sapiens, UniProt O60603); assay: QUANTI-blue SEAP assay, Pam3CSK4-stimulated HEK-Blue hTLR2 cells; type: cell-based
Outline: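 HEK-Blue hTLR2 cells (4 × 10^4 per well) were grown 24 h at 37 °C, 5% CO2 in DMEM with 10% FBS, then given fresh medium. Graded test compound and Pam3CSK4 (100 ng/mL) were added for 24 h. Supernatant was mixed 1:1 with QUANTI-Blue, shaken in the dark, and OD620 read at 15–30 min.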

[4] = test system: mouse primary peritoneal macrophage; assay: Peritoneal macrophage phenotype assay; type: cell-based; details: 10 μmol/L
Outline: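 Peritoneal macrophages were plated at 1 × 10^6 per well in RPMI 1640 with 10% FBS and left overnight. Cells were treated for 24 h with medium, Pam3CSK4 (100 ng/mL) + IFN-γ (40 ng/mL), or LPS (100 ng/mL) + IFN-γ (40 ng/mL), each with test compound. Cells were trypsinised, stained 30 min for CD86 and CD11b, and analysed by flow cytometry.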

TLR2 [5] = target: T2, TLR2; assay: Competitive combination assay with Rhodamine-Pam3CSK4; type: cell-based; details: 1 μmol/L, Rhodamine-Pam3CSK4 800 ng/mL, 4 h
Outline: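 HEK-hTLR2 cells (3 × 10^4 per well) were seeded in DMEM with 10% FBS and left overnight. Medium was replaced with DMEM containing 800 ng/mL rhodamine-Pam3CSK4 and 1 μmol/L test compound for 4 h. After three PBS washes, nuclei were stained with DAPI for 5 min, cells were washed again and imaged by confocal microscopy.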

C57Bl/6 mice [6] = assay: Cecum ligation and puncture sepsis model; type: in vivo, mouse; details: oral 5 and 25 mg/kg 1 h before CLP; serum and lung tissue, 8 h
Outline: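 Male C57Bl/6 mice aged 6–8 weeks were used for polymicrobial sepsis by CLP. Test compound was given orally 1 h before surgery; sham-operated mice received the same volume of saline. Serum and lung tissue were taken 8 h after surgery for ELISA.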

[7] = test system: healthy human peripheral blood mononuclear cells (PBMCs); assay: Cytokines ELISA, Pam3CSK4-treated PBMCs; type: cell-based; details: 5 μmol/L, Pam3CSK4 100 ng/mL, 24 h
Outline: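 Human PBMCs were seeded at 0.5 × 10^6 per well in RPMI 1640 with 10% FBS. Test compound plus Pam3CSK4 (100 ng/mL) was added for 24 h at 37 °C, 5% CO2. Supernatants were stored at −80 °C, then assayed by sandwich ELISA with recombinant cytokine standards, in triplicate.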

C57Bl/6 mice [8] = assay: DSS-induced colitis; type: in vivo, mouse; details: for weight loss: oral administration, Day 8
Outline: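 Colitis was induced with 3.5% DSS in drinking water for 5 days (not in controls), followed by normal water. From Day 2, test compound (5 or 25 mg/kg), dexamethasone (25 mg/kg) or vehicle was given orally. Body weight was recorded daily and mice were killed on Day 8. Colon was lysed in RIPA with protease/phosphatase inhibitors by sonication at 4 °C and spun at 12,000×g for 30 min. IL-6 and TNF-α were measured by ELISA on BCA-equalised protein.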

HEK-Blue hTLR2 cells = assay: Cell toxicity assay; type: cell-based, human; details: 24 h, CCK-8
Outline: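 HEK-hTLR2 cells were seeded at 3 × 10^4 per well in DMEM with 10% FBS and left overnight at 37 °C. Graded concentrations of test compound were added for 24 h at 37 °C. CCK-8 was then added for 1–4 h at 37 °C and absorbance read at 450 nm.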

TLR4 [9] = target: T1, TLR4; assay: Cellular thermal shift assay, TLR4; type: binding; details: 20 μmol/L, THP-1 cells
Target sequence in this assay (O00206 24-839): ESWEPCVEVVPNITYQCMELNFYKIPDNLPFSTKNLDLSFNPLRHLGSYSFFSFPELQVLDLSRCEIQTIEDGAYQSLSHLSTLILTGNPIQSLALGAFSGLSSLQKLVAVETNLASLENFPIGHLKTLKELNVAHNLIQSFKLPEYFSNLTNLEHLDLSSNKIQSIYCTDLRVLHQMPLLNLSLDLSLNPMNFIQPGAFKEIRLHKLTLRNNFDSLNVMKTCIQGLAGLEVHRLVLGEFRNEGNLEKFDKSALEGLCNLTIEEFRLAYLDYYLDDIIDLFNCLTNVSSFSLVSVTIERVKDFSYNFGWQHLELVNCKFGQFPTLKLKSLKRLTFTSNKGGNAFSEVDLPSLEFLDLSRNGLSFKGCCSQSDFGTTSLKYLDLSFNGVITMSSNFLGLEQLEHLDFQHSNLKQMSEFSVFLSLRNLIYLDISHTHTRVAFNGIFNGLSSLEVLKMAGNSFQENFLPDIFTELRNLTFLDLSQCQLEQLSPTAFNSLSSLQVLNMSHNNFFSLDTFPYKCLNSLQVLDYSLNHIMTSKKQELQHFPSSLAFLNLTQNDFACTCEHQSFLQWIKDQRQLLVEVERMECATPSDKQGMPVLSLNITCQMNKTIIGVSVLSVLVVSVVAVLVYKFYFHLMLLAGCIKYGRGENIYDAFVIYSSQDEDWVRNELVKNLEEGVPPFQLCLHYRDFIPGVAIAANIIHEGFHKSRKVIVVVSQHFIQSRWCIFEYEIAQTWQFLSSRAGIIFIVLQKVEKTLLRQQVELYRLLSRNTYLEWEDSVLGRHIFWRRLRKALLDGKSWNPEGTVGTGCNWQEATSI

mouse primary BMDCs = assay: BMDCs activation assay; type: cell-based; details: 10 μmol/L
Outline: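 BMDCs were generated from femur and tibia marrow of C57BL/6 mice and collected on day 7. They were seeded at 5 × 10^5 per well in RPMI 1640 with 10% FBS and left overnight. Cells then received Pam3CSK4 (300 ng/mL) or LPS (100 ng/mL) plus test compound for 24 h. Harvested cells were stained 30 min for CD86, CD80 and CD11c and read by flow cytometry.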

[10] = Pharmacokinetics in rat plasma; type: in vivo; details: for AUC: rat plasma; for AUC / half-life: n = 5; for half-life: t1/2, rat plasma
TLR2 [11] = target: T2, TLR2; assay: Surface plasmon resonance, hTLR2; type: binding
Outline: as §1

[12] = test system: primary murine peritoneal macrophages; assay: Nitric oxide; type: cell-based, mouse; details: 10 μmol/L; Pam3CSK4 100 ng/mL, IFN-γ 40 ng/mL
Outline: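 Thioglycolate-elicited peritoneal macrophages from 6–8-week C57BL/6 mice were seeded at 1 × 10^6 per well. Cells were exposed to IFN-γ (40 ng/mL) and Pam3CSK4 (100 ng/mL) with test compound for 48 h. Nitrite was read at 570 nm against a sodium nitrite standard curve.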

TLR2/6 = TLR2/6 (Homo sapiens, UniProt O60603); assay: SEAP signaling induced by Pam2CSK4 in HEK-Blue hTLR2 cells; type: cell-based; details: Pam2CSK4 100 ng/mL, 24 h
TLR2 [13] = target: T2, TLR2; assay: Cellular thermal shift assay, TLR2; type: binding; details: 20 μmol/L, THP-1 cells, 45 to 53 °C, especially at 51 °C
TLR4 [14] = assay: Cytokines ELISA, LPS-treated peritoneal macrophages and THP-1 cells; type: cell-based, human and murine; details: LPS 100 ng/mL, 24 h
Outline: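 Thioglycolate-elicited peritoneal macrophages from C57BL/6 mice were seeded at 0.5 × 10^6 per well in RPMI 1640 with 10% FBS. THP-1 cells (2.5 × 10^5 cells/mL) were differentiated with 100 nmol/L PMA for 24 h, washed and rested 24 h in fresh medium. Both cell types received LPS (100 ng/mL) plus graded test compound for 24 h at 37 °C. Supernatants were frozen at −80 °C and cytokines quantified by sandwich ELISA against recombinant standards, in triplicate.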

KM mice = assay: Toxicity studies in vivo; design: species or system mouse; details: 250 mg/kg oral on Day 1, 3 and 5; Day 7
Outline: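 Male and female KM mice (6–8 weeks) were split into control and treated groups of 10 (half male). Test compound was given orally on Days 1, 3 and 5; controls received the same volume of solvent. Body weight was recorded daily. On Day 7, mice were killed and tissues taken for H&E pathology.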

T2 sequence (O60603 21-784): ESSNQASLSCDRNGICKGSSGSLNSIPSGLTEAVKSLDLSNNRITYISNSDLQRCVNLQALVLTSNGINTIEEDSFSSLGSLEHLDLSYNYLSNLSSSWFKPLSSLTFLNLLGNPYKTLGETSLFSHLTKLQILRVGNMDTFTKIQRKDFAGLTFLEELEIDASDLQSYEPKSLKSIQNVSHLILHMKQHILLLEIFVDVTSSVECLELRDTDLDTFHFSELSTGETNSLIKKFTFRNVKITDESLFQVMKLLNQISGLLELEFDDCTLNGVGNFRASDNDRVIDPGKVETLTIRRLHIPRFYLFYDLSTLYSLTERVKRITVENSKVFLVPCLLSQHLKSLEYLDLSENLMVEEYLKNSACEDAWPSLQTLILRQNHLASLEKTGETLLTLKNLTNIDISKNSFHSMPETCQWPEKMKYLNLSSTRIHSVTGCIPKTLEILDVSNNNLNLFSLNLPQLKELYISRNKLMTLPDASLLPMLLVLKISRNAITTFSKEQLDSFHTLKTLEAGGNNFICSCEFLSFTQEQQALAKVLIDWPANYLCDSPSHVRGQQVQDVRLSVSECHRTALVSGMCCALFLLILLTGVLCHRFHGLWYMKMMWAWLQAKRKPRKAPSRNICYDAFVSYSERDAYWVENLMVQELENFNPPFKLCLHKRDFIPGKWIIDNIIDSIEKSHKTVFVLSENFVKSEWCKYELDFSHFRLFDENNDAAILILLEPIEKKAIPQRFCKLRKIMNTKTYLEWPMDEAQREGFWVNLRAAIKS
Chain of TLR2/6 (O60603 21-784): as above

SMILES: COc1ccc2c(=O)oc3c(OC)cc(CCN(C)C)c4c(=O)oc1c2c34 [Taspine, reference compound]
- water solubility (Water solubility): poor water solubility

- binding signal to recombinant hTLR4 protein (TLR4 [1]): exhibited the ability to bind
SMILES: CCOC(=O)C1=CCCC[C@H]1S(=O)(=O)Nc1ccc(F)cc1Cl [TAK-242, reference compound]

SMILES: COc1ccc2c(c1)c(CC(=O)O)c(C)n2C(=O)c1ccc(Cl)cc1 [indomethacin, reference compound]
- activity of local myeloperoxidase (MPO) in paw tissue (C57Bl/6 mice [2]): reversed
- paw swelling (measured by volume) (C57Bl/6 mice [2]): significantly reduced

SMILES: COc1ccc2c(=O)oc3c(OC)cc(CC(O)CN(C)C)c4c(=O)oc1c2c34 (stereo not drawn) [SMU-Y6]
- IC50 (TLR2 [3]): 110 ± 40 nM
- improvement of activity compared with Taspine (TLR2 [3]; vs Taspine): 10 fold
- polarization induced by LPS and IFN-γ [4]: no effect
- activity of local myeloperoxidase (MPO) in paw tissue (C57Bl/6 mice [2]): reversed
- paw swelling (measured by volume) (C57Bl/6 mice [2]): significantly reduced
- fluorescence intensity of Rhodamine-Pam3CSK4 (TLR2 [5]): reduced the fluorescence intensity
- production of IL-6 in sepsis (C57Bl/6 mice [6]): significantly reduced the production
- production of TNF-α in sepsis (C57Bl/6 mice [6]): significantly reduced the production
- water solubility relative to Taspine (Water solubility; vs Taspine): 20 times
- release of IL-1β [7]: completely inhibited
- release of TNF-α [7]: completely inhibited
- weight loss (C57Bl/6 mice [8]): reduced weight loss
- IL-6 in local colonic tissue (C57Bl/6 mice [8]; oral, 5 and 25 mg/kg): reduced the production
- TNF-α in local colonic tissue (C57Bl/6 mice [8]; oral, 5 and 25 mg/kg): reduced the production
- cytotoxicity compared with Taspine (HEK-Blue hTLR2 cells): reduced toxicity
- thermal stabilization of TLR4 (TLR4 [9]): failed to induce the thermal stabilization
- binding signal to recombinant hTLR4 protein (TLR4 [1]): did not detect a binding signal
- LPS-induced activation of BMDCs (mouse primary BMDCs): failed to reverse
- percentage of CD80+ CD86+ cells (mouse primary BMDCs; Pam3CSK4, 16.6% without compound): 8.1%
- Cmax ([10]; ip): 208 ± 31.1 ng/mL
- Tmax ([10]; ip): 0.25 ± 0.01 h
- AUC ([10]; ip, AUC0‒t, intraperitoneal injection): 1790 ± 410 ng·h/mL
- AUC ([10]; ip, AUC0‒∞, intraperitoneal injection): 2160 ± 600 ng·h/mL
- half-life ([10]; ip, intraperitoneal injection): 9.16 ± 1.11 h
- Cmax ([10]; po): 52.3 ± 5.83 ng/mL
- Tmax ([10]; po): 3 ± 1 h
- AUC ([10]; po, AUC0‒t, oral administration): 619 ± 84.2 ng·h/mL
- AUC ([10]; po, AUC0‒∞, oral administration): 844 ± 184 ng·h/mL
- half-life ([10]; po, oral administration): 11.5 ± 2.7 h
- Kd (TLR2 [11]): 180 nM
- time to complete dissociation from TLR2 protein (TLR2 [11]; SPR): 500 s
- production of NO induced by Pam3CSK4 [12]: significantly reduced
- SEAP signaling induced by Pam2CSK4 (TLR2/6): suppressed the SEAP signaling
- thermal stabilization of TLR2 protein (TLR2 [13]): higher thermal stabilization
- inhibitory activity with regards to TLR4 (TNF-α, IL-6) (TLR4 [14]): little or even no inhibitory activity
- immediate toxicity (KM mice): did not seem to exhibit immediate toxicity
- pathological analysis of heart, liver, spleen, lung and kidney (KM mice): no obvious organic damage

SMILES: C[C@@H]1C[C@H]2[C@@H]3CCC4=CC(=O)C=C[C@]4(C)[C@@]3(F)[C@@H](O)C[C@]2(C)[C@@]1(O)C(=O)CO [dexamethasone, reference compound]
- weight loss (C57Bl/6 mice [8]): reduced weight loss
